Test results published in publication PMC3277286 (Journal of Medicinal Chemistry, 2012).

Key:
human ΔF508-CFTR [1] = target: T1, human ΔF508-CFTR (Homo sapiens, UniProt P13569, DEL508-508); assay type: cell-based; details: summary in text of corrector and potentiator assays in ΔF508-CFTR FRT cells
Outline: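 FRT cells coexpressing human ΔF508-CFTR and YFP-H148Q/I152L were grown 18–24 h at 37 °C, then rescued 18–24 h at 27 °C. After a PBS wash, they got 20 μM forskolin with test compound (0–50 μM final, eight concentrations) for 10 min. I⁻ influx was recorded over 2 s baseline plus 12 s after iodide addition, rate by exponential regression. Controls were DMSO and genistein. Runs were in triplicate; EC50/Vmax came from a 4-parameter logistic fit.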

human ΔF508-CFTR [2] = target: T1, human ΔF508-CFTR; assay: ΔF508-CFTR corrector activity, fluorescence plate-reader iodide influx assay; assay type: cell-based; details: summary in text of corrector and potentiator assays in ΔF508-CFTR FRT cells
Outline: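 FRT cells stably coexpressing human ΔF508-CFTR and YFP-H148Q/I152L were grown 24 h at 37 °C, then given test compound for 16–20 h at eight concentrations (maximum 25 μM). After a PBS wash, they got 20 μM forskolin plus 50 μM genistein for 20 min. Iodide influx was read as YFP quenching after Cl-to-I replacement (137 mM), fitted exponentially. Runs were in triplicate; EC50/Vmax came from a 4-parameter logistic fit.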

Row | Activity class from function studies (potentiator) (human ΔF508-CFTR [1]) | Activity class from function studies (corrector / dual) (human ΔF508-CFTR [2]) | Compound
1 | potentiator-only activity |  | Cc1cc(C)c2cc(C#N)c(NCCNC(=O)c3ccccn3)nc2c1 [CoPo 16, N-(2-((3-Cyano-5,7-dimethylquinolin-2-yl)amino)ethyl)picolinamide]
2 | potentiator-only activity |  | Cc1cc(C)c2cc(C#N)c(NCCCNC(=O)c3ccccn3)nc2c1 [CoPo 34, N-(3-(3-Cyano-5,7-dimethylquinolin-2-ylamino)propyl)picolinamide]

Second part, the compound before the results:

Row | Compound | Activity class from function studies (potentiator) (human ΔF508-CFTR [1]) | Activity class from function studies (corrector / dual) (human ΔF508-CFTR [2])
3 | Cc1cc(C)c2cc(C#N)c(NCCNC(=O)c3ccccc3)nc2c1 [CoPo 19, N-(2-((3-Cyano-5,7-dimethylquinolin-2-yl)amino)ethyl)benzamide] | potentiator-only activity | 
4 | Cc1cc(C)c2cc(C#N)c(NCCNC(=O)c3cnccn3)nc2c1 [CoPo 22, N-(2-((3-Cyano-5,7-dimethylquinolin-2-yl)amino)ethyl)pyrazine-2-carboxamide] |  | corrector-only activity
5 | COc1ccccc1C(=O)NCCCNc1nc2cc(C)cc(C)c2cc1C#N [CoPo 31, N-(3-(3-Cyano-5,7-dimethylquinolin-2-ylamino)propyl)-2-methoxybenzamide] | potentiator-only activity | 
